Data: ChEMBL document CHEMBL4229344 (Eur J Med Chem, 2018)

Legend:
[1] = target: Citron Rho-interacting kinase (Homo sapiens) (UniProt O14578); assay: Binding affinity to wild-type human partial length CIT (M68 to E432 residues) expressed in bacterial expression system assessed as residual binding level at 1 uM by Kinomescan method relative to control
Summary of the method: (§1)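 Kinome-wide competition binding screen against a panel of 468 purified kinases/mutants, with the test compound at a single concentration of 1 μM. Read-out is the relative binding activity of each kinase in the presence of compound.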

[2] = target: Cyclin-dependent kinase 18 (Homo sapiens) (UniProt Q07002); assay: Binding affinity to wild-type human full length PCTK3 (M3 to F474 residues) expressed in bacterial expression system assessed as residual binding level at 1 uM by Kinomescan method relative to control
Sequence of Cyclin-dependent kinase 18 (Homo sapiens) (Q07002 whole entry, the tested form may be a part): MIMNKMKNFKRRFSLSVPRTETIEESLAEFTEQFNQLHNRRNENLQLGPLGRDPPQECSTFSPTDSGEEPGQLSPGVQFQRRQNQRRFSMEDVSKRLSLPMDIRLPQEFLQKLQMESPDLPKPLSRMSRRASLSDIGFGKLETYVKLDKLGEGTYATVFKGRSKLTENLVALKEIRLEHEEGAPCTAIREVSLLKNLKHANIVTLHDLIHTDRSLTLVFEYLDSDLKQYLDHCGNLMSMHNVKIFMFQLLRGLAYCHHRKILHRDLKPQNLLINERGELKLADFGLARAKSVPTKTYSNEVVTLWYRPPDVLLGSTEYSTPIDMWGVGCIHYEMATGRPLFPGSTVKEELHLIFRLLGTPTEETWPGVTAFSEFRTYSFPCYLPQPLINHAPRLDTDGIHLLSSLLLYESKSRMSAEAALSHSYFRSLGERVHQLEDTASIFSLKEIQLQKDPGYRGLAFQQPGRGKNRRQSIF
Summary of the method: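 Single-concentration KINOMEscan (DiscoverX) binding screen at 1 μM against a panel of 468 purified kinases and mutants. The read-out is binding relative to control.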

[3] = target: Casein kinase I isoform delta (Homo sapiens) (UniProt P48730); assay: Binding affinity to wild-type human full length CSNK1D (M1 to K409 residues) expressed in bacterial expression system assessed as residual binding level at 1 uM by Kinomescan method relative to control
Sequence of Casein kinase I isoform delta (Homo sapiens) (P48730 whole entry, looked up, the tested form may be a part, canonical isoform): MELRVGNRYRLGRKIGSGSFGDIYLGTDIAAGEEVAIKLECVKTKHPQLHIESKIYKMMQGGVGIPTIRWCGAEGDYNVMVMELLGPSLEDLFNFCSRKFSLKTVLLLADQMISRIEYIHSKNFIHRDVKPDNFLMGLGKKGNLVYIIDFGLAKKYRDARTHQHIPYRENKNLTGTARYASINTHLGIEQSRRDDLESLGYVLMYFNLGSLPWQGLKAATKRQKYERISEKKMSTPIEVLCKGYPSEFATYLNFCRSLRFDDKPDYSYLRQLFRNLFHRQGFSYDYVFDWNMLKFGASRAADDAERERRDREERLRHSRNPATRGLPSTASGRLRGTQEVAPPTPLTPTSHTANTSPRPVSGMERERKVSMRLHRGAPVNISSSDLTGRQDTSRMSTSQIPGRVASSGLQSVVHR
Summary of the method: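 Single-concentration (1 μM) competition-binding screen run by KINOMEscan against a panel of 468 purified kinases and mutants. The read-out is the relative binding activity of the test compound to each kinase.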

[4] = system: Epidermal growth factor receptor (Homo sapiens), P00533 [G719C]; assay: Binding affinity to human partial length EGFR G719C mutant (R669 to V1011 residues) expressed in bacterial expression system assessed as residual binding level at 1 uM by Kinomescan method relative to control
Summary of the method: (§2)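 Kinome-wide single-concentration binding screen (KINOMEscan) at 1 μM against a panel of 468 purified kinases and mutants. Read-out is relative binding of each kinase compared with control. Selectivity across the panel was summarised as an S(10) score.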

[5] = target: Mitogen-activated protein kinase 8 (Homo sapiens) (UniProt P45983); assay: Binding affinity to wild-type human full length JNK1 (M1 to Q384 residues) expressed in mammalian expression system assessed as residual binding level at 1 uM by Kinomescan method relative to control
Sequence of Mitogen-activated protein kinase 8 (Homo sapiens) (P45983 whole entry, the tested form may be a part): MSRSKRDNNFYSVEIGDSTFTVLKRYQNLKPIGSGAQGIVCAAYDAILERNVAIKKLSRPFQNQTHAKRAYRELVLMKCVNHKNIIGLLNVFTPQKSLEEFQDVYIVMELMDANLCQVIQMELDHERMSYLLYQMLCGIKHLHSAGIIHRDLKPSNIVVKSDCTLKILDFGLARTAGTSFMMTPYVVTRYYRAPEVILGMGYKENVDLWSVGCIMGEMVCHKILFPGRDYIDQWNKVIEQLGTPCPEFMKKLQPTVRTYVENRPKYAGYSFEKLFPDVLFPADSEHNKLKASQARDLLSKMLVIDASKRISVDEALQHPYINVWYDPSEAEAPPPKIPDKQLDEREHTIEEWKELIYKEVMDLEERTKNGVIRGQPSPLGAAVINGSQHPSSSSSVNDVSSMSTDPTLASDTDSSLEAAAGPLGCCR
Summary of the method: (§3)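 KINOMEscan competition binding against 468 purified kinases/mutants, test compound at 1 µM; residual binding relative to control.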

[6] = target: Mitogen-activated protein kinase 7 (Homo sapiens) (UniProt Q13164); assay: Binding affinity to wild-type human partial length ERK5 (M1 to A409 residues) expressed in bacterial expression system assessed as residual binding level at 1 uM by Kinomescan method relative to control; summary of the method: as §1
Sequence of Mitogen-activated protein kinase 7 (Homo sapiens) (Q13164 2-816 limits assumed): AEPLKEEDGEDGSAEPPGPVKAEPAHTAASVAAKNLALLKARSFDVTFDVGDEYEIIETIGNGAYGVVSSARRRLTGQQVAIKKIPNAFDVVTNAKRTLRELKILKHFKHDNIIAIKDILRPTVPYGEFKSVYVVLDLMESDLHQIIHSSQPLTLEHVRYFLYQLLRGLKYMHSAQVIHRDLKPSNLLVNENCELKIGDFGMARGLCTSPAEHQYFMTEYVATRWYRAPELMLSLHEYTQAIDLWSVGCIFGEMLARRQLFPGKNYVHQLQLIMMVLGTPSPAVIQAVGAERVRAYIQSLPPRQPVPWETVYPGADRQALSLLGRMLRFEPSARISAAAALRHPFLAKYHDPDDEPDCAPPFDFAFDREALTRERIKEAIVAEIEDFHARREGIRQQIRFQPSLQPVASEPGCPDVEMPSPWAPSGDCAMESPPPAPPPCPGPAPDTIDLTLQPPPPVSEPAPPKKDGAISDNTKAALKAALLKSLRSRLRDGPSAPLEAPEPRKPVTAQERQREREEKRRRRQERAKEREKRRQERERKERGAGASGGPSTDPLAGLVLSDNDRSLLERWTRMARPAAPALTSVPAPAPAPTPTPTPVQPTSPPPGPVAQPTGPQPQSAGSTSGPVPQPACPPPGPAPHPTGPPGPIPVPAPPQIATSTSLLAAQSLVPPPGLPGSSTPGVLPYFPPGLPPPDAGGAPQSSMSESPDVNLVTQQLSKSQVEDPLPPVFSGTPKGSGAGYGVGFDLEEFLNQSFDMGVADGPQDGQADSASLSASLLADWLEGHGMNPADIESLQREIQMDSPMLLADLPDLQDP

[7] = system: Epidermal growth factor receptor (Homo sapiens), P00533 [L858R]; assay: Binding affinity to human partial length EGFR L858R mutant (R669 to V1011 residues) expressed in bacterial expression system assessed as residual binding level at 1 uM by Kinomescan method relative to control; summary of the method: as §2
[8] = target: Serine/threonine-protein kinase 17B (Homo sapiens) (UniProt O94768); assay: Binding affinity to wild-type human full length DRAK2 (M1 to C372 residues) expressed in bacterial expression system assessed as residual binding level at 1 uM by Kinomescan method relative to control; summary of the method: as §3
Sequence of Serine/threonine-protein kinase 17B (Homo sapiens) (O94768 whole entry, the tested form may be a part): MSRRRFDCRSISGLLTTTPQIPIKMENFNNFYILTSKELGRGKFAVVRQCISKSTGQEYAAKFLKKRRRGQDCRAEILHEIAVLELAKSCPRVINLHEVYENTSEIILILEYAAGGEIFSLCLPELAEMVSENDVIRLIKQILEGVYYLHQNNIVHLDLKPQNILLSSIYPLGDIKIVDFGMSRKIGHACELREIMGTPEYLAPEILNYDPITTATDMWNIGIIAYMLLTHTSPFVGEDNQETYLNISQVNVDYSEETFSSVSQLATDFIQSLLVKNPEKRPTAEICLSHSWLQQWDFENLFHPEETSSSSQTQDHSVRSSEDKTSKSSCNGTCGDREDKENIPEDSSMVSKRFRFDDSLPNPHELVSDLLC

Sequence of Citron Rho-interacting kinase (Homo sapiens) (O14578 whole entry, the tested form may be a part): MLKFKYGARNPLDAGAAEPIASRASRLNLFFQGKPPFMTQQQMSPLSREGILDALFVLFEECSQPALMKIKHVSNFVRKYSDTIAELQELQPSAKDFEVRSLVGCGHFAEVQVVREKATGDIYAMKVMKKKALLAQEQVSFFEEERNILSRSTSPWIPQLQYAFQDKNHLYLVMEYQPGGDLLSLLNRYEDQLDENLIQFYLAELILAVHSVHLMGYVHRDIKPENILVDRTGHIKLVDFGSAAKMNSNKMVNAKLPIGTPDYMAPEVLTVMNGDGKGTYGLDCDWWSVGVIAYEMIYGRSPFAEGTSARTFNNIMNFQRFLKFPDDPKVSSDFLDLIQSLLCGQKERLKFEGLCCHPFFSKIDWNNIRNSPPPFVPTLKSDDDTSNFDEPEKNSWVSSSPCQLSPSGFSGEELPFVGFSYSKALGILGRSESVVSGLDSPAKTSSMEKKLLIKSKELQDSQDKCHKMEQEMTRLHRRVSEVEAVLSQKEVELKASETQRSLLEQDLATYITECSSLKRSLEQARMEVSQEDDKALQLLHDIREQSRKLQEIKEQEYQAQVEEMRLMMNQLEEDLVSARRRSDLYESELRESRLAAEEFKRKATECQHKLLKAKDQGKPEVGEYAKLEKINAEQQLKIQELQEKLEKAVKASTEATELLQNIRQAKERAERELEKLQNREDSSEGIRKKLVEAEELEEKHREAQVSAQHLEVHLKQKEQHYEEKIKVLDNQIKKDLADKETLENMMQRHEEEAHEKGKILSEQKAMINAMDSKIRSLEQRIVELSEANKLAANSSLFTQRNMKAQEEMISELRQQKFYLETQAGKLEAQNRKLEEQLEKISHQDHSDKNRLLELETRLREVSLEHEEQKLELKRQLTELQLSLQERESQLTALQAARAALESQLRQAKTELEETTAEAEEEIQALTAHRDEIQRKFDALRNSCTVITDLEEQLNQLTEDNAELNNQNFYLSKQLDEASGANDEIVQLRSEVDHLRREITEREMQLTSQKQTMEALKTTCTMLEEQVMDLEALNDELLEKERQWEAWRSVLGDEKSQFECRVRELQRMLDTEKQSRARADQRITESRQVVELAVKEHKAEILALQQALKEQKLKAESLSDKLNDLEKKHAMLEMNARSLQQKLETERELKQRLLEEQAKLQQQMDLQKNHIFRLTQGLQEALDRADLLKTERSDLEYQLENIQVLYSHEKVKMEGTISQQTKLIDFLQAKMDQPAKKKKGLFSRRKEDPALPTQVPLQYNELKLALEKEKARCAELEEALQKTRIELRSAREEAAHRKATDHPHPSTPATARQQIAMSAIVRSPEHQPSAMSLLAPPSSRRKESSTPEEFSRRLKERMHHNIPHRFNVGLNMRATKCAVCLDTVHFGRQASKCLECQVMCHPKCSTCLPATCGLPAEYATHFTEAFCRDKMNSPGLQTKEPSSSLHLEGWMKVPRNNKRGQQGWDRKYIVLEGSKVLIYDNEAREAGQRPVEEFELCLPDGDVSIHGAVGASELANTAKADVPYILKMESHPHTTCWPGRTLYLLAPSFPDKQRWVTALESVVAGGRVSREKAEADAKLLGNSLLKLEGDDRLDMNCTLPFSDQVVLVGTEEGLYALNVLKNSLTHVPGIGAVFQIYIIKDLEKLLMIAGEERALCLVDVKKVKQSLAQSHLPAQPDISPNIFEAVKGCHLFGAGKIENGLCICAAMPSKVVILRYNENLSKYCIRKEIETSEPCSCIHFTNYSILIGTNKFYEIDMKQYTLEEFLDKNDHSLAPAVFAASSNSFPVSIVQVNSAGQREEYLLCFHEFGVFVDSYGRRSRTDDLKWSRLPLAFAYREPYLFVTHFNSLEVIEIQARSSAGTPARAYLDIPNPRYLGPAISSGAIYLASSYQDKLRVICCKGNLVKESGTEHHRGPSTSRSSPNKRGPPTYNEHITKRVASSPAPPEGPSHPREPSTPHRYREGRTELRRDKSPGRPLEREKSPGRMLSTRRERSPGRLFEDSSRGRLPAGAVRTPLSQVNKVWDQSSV

Structure (SMILES): Cc1ccc(NC(=O)c2ccc(CN(CCN(C)C)C(=O)c3cccnc3)cc2)cc1Nc1nccc(-c2cccnc2)n1
- Activity [1]: 89%
- Activity [2]: 95%
- Activity [3]: 95%
- Activity [4]: 88%
- Activity [5]: 36%
- Activity [6]: 84%
- Activity [7]: 100%
- Activity [8]: 94%
